This is a sample that favours compounds with a hit; in the whole collection about 2.1% have one here.
PAX8 inh HTS: lowers PAX8-driven luciferase in RMG-I cells. RMG-I TPO-luciferase reporter, SteadyGlo, 24 h. inhibition, % at 12.6 µM. actives 1.2% (n = 360,000);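 active = mean replicate inhibition at least 60% with every replicate also reaching 60%; inconclusive = only one of the two criteria is met; inactive = mean below 60% and not all replicates reaching 60%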;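 also: luciferase light reporting Pax8 driven TPO promoter activity; plate controls were median of neutral control wells for no effect and mitoxantrone controls for full effect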
aSyn UTR inh: MLPCN primary screen, SNCA 5' untranslated region | alpha-synuclein 5'UTR reporter, inhibitor activity | inhibition, % (tested at 7.5 µM) | actives 0.82% (n = 300,000); in the data active = inhibition above about 60%; inconclusive = no clear call, values can overlap the other calls;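 also: H4 neuroglioblastoma cells stably carrying SNCA 5'UTR luciferase fusion; 0% = DMSO wells and 100% = positive control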
Shn3 inh set2: reduces Shn3 3'UTR luciferase signal in osteoblasts. Clone20 osteoblast Shn3 3'UTR firefly luciferase, 24 h. actives 0.52% (n = 360,000). inhibition, % at 12.5 µM;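 active = mean inhibition of at least 75% with every replicate also reaching 75%; inconclusive = mean inhibition at least 75% but some replicate below; inactive = mean inhibition below 75%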;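 also: 0% = median of neutral control wells and 100% = pilot-screen positive control compound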
FN deposit inh: fibronectin deposition inhibition | AH1F fibroblasts, Alexa488-fibronectin deposition fluorescence, overnight | inhibition, % at 12.6 µM | actives 0.086% (n = 350,000) | AID 743247;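 active = mean inhibition across replicates of 30% or more, regardless of how many single replicates reach that level; inconclusive = mean under 30% yet at least half of replicates reach 30%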;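 also: positive control wells lacked labelled fibronectin entirely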
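Assay system: AH1F fibroblasts / Quantity: 10000 cells per well / Medium: DMEM plus 2% serum, read in PBS / Reagent: labelled fibronectin 24 nM / Dosing: single dose, pinned / Times: 1 h cell attachment, overnight exposure to compound and label / Signal: fluorescence, ex 485 nm, em 525 nm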
EWS-Fli inh: EWS/Fli transcriptional activity inhibition; actives 0.67% (n = 350,000); A673 NR0B1-luciferase reporter, viability-normalised; AID 651661; inhibition, % at 12.6 µM;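 active = mean inhibition of at least 50% after viability correction, with every replicate also passing that limit; inconclusive = mean reaches 50% but only one of two replicates passes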;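 also: firefly luciferase signal divided by Alamar Blue viability fluorescence both relative to DMSO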
LMP1 NFkB inh: reduces LMP1-driven NF-kappaB luciferase signal; LMP1-induced NF-kappaB luciferase reporter cells, luminescence; inhibition, % at 12.5 µM; actives 0.69% (n = 350,000); in the data active = inhibition above about 41%; inconclusive = no clear call, values can overlap the other calls;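 also: 0% = neutral control wells and 100% = reference inhibitor control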
* hit, by the source's call; ? = inconclusive; nt = not tested or not shown.

SMILES | PAX8 inh HTS | aSyn UTR inh | Shn3 inh set2 | FN deposit inh | EWS-Fli inh | LMP1 NFkB inh
CC(C)c1cn(CC[C@@H]2CC[C@H](NS(=O)(=O)c3ccccc3)[C@H](CO)O2)nn1 | 2 | nt | nt | nt | 1 | nt
COCC(=O)N1CC2(C1)[C@H](c1ccc(-c3ccc(F)cc3)cc1)[C@@H](CO)N2C(C)=O | nt | nt | nt | nt | -7 | nt
COc1ccc(C)cc1N=Nc1ccc(O)c2ncccc12 | 59 | 68* | 90* | 4 | 13 | 86*
COc1ccc(-n2ncc3c(N4CCCCC4)ncnc32)cc1 | nt | 101* | 82 | nt | nt | 76*
CCCCCCCc1ccc(-c2ccc(O)cc2)nc1 | -115 | -28 | -45 | nt | 4 | -38
C[C@@H]1CN([C@H](C)CO)C(=O)c2cc(C#CC3(O)CCCC3)cnc2O[C@@H]1CN(C)Cc1ccccn1 | -9 | nt | nt | nt | 3 | nt
Cc1sc2ncnc(N/N=C/c3ccccc3O)c2c1C | 5 | 106* | 86* | nt | nt | 43*
CC(C)NCC(O)COc1cccc2ccccc12 (stereo unspecified) | -16 | -21 | 81 | -3 | 3 | 52*
CN1CCN(C(=O)C[C@@H]2CC[C@@H]3[C@H](COC[C@H](O)CN3C(=O)C3CC3)O2)CC1 | 4 | nt | nt | -8 | -29 | nt
C[C@H](CO)N1C[C@H](C)[C@H](CN(C)Cc2ccc(C(=O)O)cc2)Oc2c(cccc2N(C)C)C1=O | 3 | nt | nt | nt | -5 | nt
CC(=O)c1sc(NC(=O)CCS(=O)(=O)c2ccc(Cl)cc2)nc1C | 89* | 3 | -21 | -9 | 6 | -1
CC(C)C(=O)Nc1ccc(C(=O)N/N=C/c2cc(Br)cc(Br)c2O)cc1 | 2 | 8 | 81 | 12 | 32 | 44*
CCOC(=O)/C(=C\c1cccnc1)C(=O)c1cc(C(C)=O)c(Nc2ccccc2)s1 | nt | 83* | 98* | nt | nt | 27
CC(=O)NC(c1ccccc1)c1cc(Cl)c2cccnc2c1O (stereo unspecified) | 85* | 42 | 69 | 0 | 21 | 35
OCCN1CCN(C(=S)Nc2ccccc2)CC1 | 1 | 10 | 10 | 3 | 2 | 1
C[C@@H]1CN([C@H](C)CO)C(=O)c2cc(NS(C)(=O)=O)ccc2O[C@@H](C)CCCCO[C@H]1CN(C)Cc1ccc(C(=O)O)cc1 | -11 | nt | nt | nt | 0 | nt
C[C@H](Cc1ccccc1)Nc1ncnc2c1ncn2[C@@H]1O[C@H](CO)[C@@H](O)[C@H]1O | -15 | nt | -39 | 8 | -9 | 10
Oc1ccc(/C=N/Nc2cc(N3CCCC3)nc(N3CCCC3)n2)cc1 | nt | 4 | 9 | -3 | nt | -1
O=C1C(=O)c2ccc(-c3ccccc3)cc2-c2ccccc21 | nt | 119* | 96* | nt | nt | 91*
CC(=O)N1[C@@H]2Cn3c(ccc(C4=CCCC4)c3=O)[C@H]1[C@@H](C(=O)NC1CCCC1)[C@@H]2CO | nt | nt | nt | nt | -2 | nt
C[C@@H]1CCCCO[C@H](CN(C)C(=O)Cc2ccccc2)[C@@H](C)CN([C@@H](C)CO)C(=O)c2cc(NS(=O)(=O)c3ccc(Cl)cc3)ccc2O1 | 79* | nt | nt | -8 | 2 | nt
COc1ccc([Si](C)(C)[C@@H]2[C@@H](CCO)O[C@]3(C(=O)N(Cc4cccc(NC(C)=O)c4)c4ccccc43)[C@H]2C)cc1 | 103* | nt | nt | nt | 21 | nt
Cc1ccc(S(=O)(=O)Nc2ccc3c(c2)C(=O)N([C@H](C)CO)C[C@H](C)[C@@H](CN(C)Cc2ccc(C(F)(F)F)cc2)OCCCC[C@@H](C)O3)cc1 | 7 | nt | nt | 2 | 3 | nt
O=C(Nc1nc2ccccc2[nH]1)c1cccc(Br)c1 | -122 | -30 | -41 | -15 | -5 | -20
CC(C)CCNCC(O)CON=C1c2ccccc2-c2ccccc21 (stereo unspecified) | -25 | 86* | 28 | 4 | 31 | -24
SMILES | PAX8 inh HTS | aSyn UTR inh | Shn3 inh set2 | FN deposit inh | EWS-Fli inh | LMP1 NFkB inh
C[C@@H]1CN([C@H](C)CO)C(=O)Cc2cc(NC(=O)Nc3ccc4c(c3)OCO4)ccc2O[C@H]1CN(C)CC1CC1 | -2 | nt | nt | nt | -2 | nt
CCOc1ccc(C2=C(C=C(C#N)C#N)C(c3ccccc3)c3ccccc3O2)cc1 (stereo unspecified) | 35 | 13 | 5 | -2 | 13 | -6
C[C@H]1CN([C@@H](C)CO)C(=O)c2cc(C#CCC3CCCC3)cnc2O[C@@H]1CN(C)S(=O)(=O)c1cccs1 | 67* | nt | nt | nt | 6 | nt
O=[N+]([O-])c1cc(CN2CCN(c3ccccc3)CC2)c(O)c2ncccc12 | 43 | 82* | 90* | nt | 29 | 80*
C[C@H]1CN([C@@H](C)CO)C(=O)c2cc(NS(=O)(=O)c3ccccc3)ccc2O[C@@H]1CN(C)Cc1ccc(Oc2ccccc2)cc1 | 92* | nt | nt | nt | -16 | nt
COc1cc(C2CC(c3cccs3)=NN2C(=O)CCl)ccc1OC(F)F (stereo unspecified) | -32 | 107* | 57 | -13 | 61* | 0
Cc1cccc(S(=O)(=O)N2CCCCN3[C@H](CO)[C@@H](c4ccc(C#C[C@H](C)O)cc4)[C@@H]3C2)c1 | 33 | nt | nt | nt | 21 | nt
C[C@@H]1CN([C@H](C)CO)C(=O)c2cc(-c3ccccc3)cnc2O[C@@H]1CN(C)C(=O)Cc1ccccn1 | nt | nt | nt | -7 | -11 | nt
COc1cc(OC)c2cc(C(=O)N/N=C/c3ccccc3O)[nH]c2c1 | 18 | -31 | 89* | 12 | 5 | 11
CCCCCCCCCn1c2c(c(=N)c3c1CCC3)CCCC2 | nt | 90* | 92* | nt | nt | 29
COc1ccc(NC(=O)Nc2ccc3c(c2)C(=O)N([C@H](C)CO)C[C@@H](C)[C@@H](CN(C)Cc2ccc(C(F)(F)F)cc2)OCCCC[C@H](C)O3)cc1 | 73* | nt | nt | -7 | 5 | nt
O=C(N/N=C/c1ccc(O)c2ncccc12)c1cccc(Br)c1 | 72* | 67* | 91* | 10 | 21 | -10
Oc1ccc2ccccc2c1N=Nc1ccccc1F | 18 | -13 | -25 | 7 | -20 | -16
Cn1cc(C(=O)c2ccc(Cl)cc2Cl)cc1C(=O)N/N=C(\N)COc1ccc(Cl)cc1 | 70* | 42 | 18 | 6 | 25 | -10
C[C@@H]1CN([C@H](C)CO)C(=O)c2cc(NC(=O)Nc3ccccc3)ccc2O[C@@H]1CN(C)S(=O)(=O)c1ccc(F)cc1 | nt | nt | nt | 7 | -10 | nt

Source: PubChem BioAssay (Broad Institute)
